Data set [1] addresses Sodium-dependent noradrenaline transporter (Homo sapiens, UniProt P23975). As to the kind of experiment: Inhibition of human NET expressed in CHOK1 cells incubated for 45 mins by [3H]-norepinephrine uptake assay. Type of data set: cell-based, CHO-K1. A digest of the protocol:
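Human NET stably expressed in CHO cells (Ham/F12, 10% FBS), seeded 3 × 10^5 cells/mL, overnight culture. In HEPES-buffered salt/glucose buffer with 0.5% BSA, compound then [3H]-norepinephrine (diluted to 200 nM before addition) added; uptake 45 min, two PBS washes, scintillation counting. 10 µM desipramine taken as 100% inhibition; IC50 and 95% confidence interval from n=2.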

For data set [2], the species on record is Homo sapiens. Nature of the data set: Selectivity index, ratio of IC50 for human DAT to IC50 for human NET. The procedure, abridged: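 Ratio of IC50s from two [3H]-uptake assays in CHO cells stably expressing human DAT or NET, seeded overnight in HEPES-buffered saline with glucose and 0.5% BSA. Radioligand added from 200 nM dilutions. DAT: [3H]-dopamine plus cold dopamine (10 µM dilution), 60 min. NET: [3H]-norepinephrine, 45 min. Washed, scintillation counted; IC50 with 95% CI, n=2.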

Data set [3] concerns the target Sodium-dependent dopamine transporter (Homo sapiens, UniProt Q01959). As to the kind of experiment: Inhibition of human DAT expressed in CHOK1 cells incubated for 60 mins by [3H]-dopamine uptake assay. Format: cell-based, CHO-K1. The procedure, abridged:
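CHO cells stably expressing human DAT, grown in Ham/F12 with 10% FBS, seeded 3 × 10^5 cells/mL and cultured overnight. Compound added in buffer (NaCl, KCl, KH2PO4, MgSO4, 10 mM HEPES, CaCl2, glucose, 0.5% BSA), then [3H]-dopamine (200 nM stock, with 10 µM cold dopamine stock); 60 min uptake, PBS wash, scintillation count. 100 µM nomifensine as 100% inhibition; IC50 with 95% CI, n=2.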

Data set [4] is filed under the species Homo sapiens. As to the kind of experiment: Selectivity index, ratio of IC50 for human SERT to IC50 for human NET. The procedure, abridged:
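Ratio of IC50s from two [3H]-uptake assays in CHO cells (SERT or human NET expressing), seeded overnight in HEPES-buffered saline with glucose and 0.5% BSA. Radioligand added from 200 nM dilutions. SERT: [3H]-5-hydroxytryptamine, 20 min. NET: [3H]-norepinephrine, 45 min. Washed, scintillation counted; IC50 with 95% CI, n=2.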

For data set [5], the target named is Sodium-dependent serotonin transporter (Homo sapiens, UniProt P31645). Nature of the data set: Inhibition of human SERT expressed in CHOK1 cells incubated for 20 mins by [3H]-5-hydroxytryptamine uptake assay. Format: cell-based, CHO-K1. The procedure, abridged: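 CHO cells stably expressing human SERT, cultured in Ham/F12 plus 10% FBS, plated 3 × 10^5 cells/mL overnight. Buffer: 126 mM NaCl, 10 mM HEPES, glucose, 0.5% BSA; compound added at 10× then diluted, followed by [3H]-5-HT (200 nM stock). After 20 min, buffer removed, cells washed twice with PBS, radioactivity counted; IC50 and 95% CI from two experiments.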

The target in the next data set is CYP2D6 (Homo sapiens, UniProt P10635). As to the kind of experiment: Inhibition of CYP2D6 (unknown origin) at 10 uM. Type of data set: ADME.
The test system of data set [6] is Rattus norvegicus. As to the kind of experiment: In-vivo occupancy at NET in Sprague-Dawley rat brain cortex at 3 mg/kg, iv by [3H]-nisoxetine […] assay. Type of data set: functional. A digest of the protocol:
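Female Sprague-Dawley rats under urethane anaesthesia (i.p.) got compound i.v. The left cortex was removed 20 min later and homogenised in Tris-Cl pH 7.5/NaCl/KCl buffer. Membranes at 4 mg/mL protein were incubated 1 h at room temperature with [3H]-nisoxetine (25 nmol/L solution), with desipramine for nonspecific binding. Filtered on GF/B; occupancy taken against vehicle specific binding (100%).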

Another data set has as its target hERG (KCNH2) (Homo sapiens, UniProt Q12809). As to the kind of experiment: Inhibition of human ERG at 10 uM.
Data set [7] has as its system Rattus norvegicus. Nature of the data set: Increase in urethral resistance in rat assessed as increase in leak point pressure at 0.3 to 3 mg/kg, iv measured 30 mins post dose by Evans blue dye based assay. Format: functional, organism-based. Conditions: Urethra.
The test system of data set [8] is Rattus norvegicus. Nature of the data set: Increase in urethral resistance in rat assessed as increase in leak point pressure at 1 to 10 mg/kg, sc measured 30 mins post dose by Evans blue dye based assay. Format: functional, organism-based. Conditions: Urethra.

Active and inactive are the calls of the source. The calls are words filed in the database; no cut-off is given here. Where only a bound is given, the exact number is not on record here.

What is called IC50 is the midpoint of a concentration-inhibition curve. As a reminder, the inhibition is the change of the read-out against control, counted positive when it falls. A lower inhibition goes with a weak effect.

CYP2D6, sequence (P10635 whole entry): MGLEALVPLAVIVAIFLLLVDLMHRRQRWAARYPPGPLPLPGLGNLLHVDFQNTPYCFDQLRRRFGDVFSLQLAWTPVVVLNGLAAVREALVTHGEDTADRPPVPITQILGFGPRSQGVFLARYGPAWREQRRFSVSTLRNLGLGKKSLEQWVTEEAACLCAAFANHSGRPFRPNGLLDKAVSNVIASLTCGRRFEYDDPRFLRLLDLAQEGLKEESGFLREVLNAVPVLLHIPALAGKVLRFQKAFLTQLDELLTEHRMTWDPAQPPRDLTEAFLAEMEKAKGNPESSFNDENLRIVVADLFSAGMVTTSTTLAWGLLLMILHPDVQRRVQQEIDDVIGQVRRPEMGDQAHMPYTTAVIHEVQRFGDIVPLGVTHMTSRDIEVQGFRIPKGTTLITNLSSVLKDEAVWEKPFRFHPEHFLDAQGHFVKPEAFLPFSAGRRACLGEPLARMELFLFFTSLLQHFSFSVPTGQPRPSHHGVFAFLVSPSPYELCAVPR
Sodium-dependent noradrenaline transporter, sequence (P23975 whole entry): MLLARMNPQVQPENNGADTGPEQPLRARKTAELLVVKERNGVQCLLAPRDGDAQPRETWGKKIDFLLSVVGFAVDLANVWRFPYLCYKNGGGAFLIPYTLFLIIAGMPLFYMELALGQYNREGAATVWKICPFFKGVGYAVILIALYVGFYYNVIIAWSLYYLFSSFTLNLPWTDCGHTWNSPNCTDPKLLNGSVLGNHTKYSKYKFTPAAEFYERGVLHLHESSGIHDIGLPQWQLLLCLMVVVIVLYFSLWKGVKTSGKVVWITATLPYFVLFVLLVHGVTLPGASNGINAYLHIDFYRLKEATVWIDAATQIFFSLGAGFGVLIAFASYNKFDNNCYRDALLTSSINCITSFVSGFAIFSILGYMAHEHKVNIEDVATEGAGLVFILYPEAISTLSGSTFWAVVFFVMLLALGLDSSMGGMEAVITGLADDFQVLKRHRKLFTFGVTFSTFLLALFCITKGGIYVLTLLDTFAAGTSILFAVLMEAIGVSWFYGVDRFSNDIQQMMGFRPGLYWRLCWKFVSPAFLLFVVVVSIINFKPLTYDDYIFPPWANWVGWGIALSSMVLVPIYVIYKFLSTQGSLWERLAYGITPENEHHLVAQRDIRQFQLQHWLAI
Sodium-dependent serotonin transporter, sequence (P31645 whole entry): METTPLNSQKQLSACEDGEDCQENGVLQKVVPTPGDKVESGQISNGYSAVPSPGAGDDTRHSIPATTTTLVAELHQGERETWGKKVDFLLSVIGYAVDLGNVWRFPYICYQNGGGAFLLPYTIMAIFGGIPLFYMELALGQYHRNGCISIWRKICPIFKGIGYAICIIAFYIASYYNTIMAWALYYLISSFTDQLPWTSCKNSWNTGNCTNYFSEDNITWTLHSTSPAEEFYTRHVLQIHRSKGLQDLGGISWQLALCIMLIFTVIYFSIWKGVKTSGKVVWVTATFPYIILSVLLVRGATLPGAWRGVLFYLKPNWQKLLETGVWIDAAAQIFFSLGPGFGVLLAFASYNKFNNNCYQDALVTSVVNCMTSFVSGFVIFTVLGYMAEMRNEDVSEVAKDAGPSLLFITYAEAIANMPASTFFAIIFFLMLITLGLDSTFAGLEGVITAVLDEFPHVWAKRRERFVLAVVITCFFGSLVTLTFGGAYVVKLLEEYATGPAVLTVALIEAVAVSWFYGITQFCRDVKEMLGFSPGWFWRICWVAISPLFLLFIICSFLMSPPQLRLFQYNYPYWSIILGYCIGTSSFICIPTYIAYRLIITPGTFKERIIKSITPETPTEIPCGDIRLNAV
Sodium-dependent dopamine transporter, sequence (Q01959 whole entry): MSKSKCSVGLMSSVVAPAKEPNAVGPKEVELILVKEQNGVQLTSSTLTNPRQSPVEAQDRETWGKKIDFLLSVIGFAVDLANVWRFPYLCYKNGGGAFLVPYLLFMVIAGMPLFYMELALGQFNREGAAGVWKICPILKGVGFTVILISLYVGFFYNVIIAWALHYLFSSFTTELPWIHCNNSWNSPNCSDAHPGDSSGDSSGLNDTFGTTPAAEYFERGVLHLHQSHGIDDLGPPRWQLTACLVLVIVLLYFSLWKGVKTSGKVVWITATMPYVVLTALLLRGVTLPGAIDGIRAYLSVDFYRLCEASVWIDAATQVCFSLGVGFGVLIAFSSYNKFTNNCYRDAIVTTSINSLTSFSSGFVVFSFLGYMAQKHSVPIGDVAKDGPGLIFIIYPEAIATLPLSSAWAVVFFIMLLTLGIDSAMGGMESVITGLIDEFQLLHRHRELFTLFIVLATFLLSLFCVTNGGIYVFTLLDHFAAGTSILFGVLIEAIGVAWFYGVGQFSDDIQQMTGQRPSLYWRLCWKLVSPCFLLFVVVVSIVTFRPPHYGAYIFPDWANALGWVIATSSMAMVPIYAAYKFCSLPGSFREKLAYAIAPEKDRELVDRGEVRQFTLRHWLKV
hERG (KCNH2), sequence (Q12809 whole entry): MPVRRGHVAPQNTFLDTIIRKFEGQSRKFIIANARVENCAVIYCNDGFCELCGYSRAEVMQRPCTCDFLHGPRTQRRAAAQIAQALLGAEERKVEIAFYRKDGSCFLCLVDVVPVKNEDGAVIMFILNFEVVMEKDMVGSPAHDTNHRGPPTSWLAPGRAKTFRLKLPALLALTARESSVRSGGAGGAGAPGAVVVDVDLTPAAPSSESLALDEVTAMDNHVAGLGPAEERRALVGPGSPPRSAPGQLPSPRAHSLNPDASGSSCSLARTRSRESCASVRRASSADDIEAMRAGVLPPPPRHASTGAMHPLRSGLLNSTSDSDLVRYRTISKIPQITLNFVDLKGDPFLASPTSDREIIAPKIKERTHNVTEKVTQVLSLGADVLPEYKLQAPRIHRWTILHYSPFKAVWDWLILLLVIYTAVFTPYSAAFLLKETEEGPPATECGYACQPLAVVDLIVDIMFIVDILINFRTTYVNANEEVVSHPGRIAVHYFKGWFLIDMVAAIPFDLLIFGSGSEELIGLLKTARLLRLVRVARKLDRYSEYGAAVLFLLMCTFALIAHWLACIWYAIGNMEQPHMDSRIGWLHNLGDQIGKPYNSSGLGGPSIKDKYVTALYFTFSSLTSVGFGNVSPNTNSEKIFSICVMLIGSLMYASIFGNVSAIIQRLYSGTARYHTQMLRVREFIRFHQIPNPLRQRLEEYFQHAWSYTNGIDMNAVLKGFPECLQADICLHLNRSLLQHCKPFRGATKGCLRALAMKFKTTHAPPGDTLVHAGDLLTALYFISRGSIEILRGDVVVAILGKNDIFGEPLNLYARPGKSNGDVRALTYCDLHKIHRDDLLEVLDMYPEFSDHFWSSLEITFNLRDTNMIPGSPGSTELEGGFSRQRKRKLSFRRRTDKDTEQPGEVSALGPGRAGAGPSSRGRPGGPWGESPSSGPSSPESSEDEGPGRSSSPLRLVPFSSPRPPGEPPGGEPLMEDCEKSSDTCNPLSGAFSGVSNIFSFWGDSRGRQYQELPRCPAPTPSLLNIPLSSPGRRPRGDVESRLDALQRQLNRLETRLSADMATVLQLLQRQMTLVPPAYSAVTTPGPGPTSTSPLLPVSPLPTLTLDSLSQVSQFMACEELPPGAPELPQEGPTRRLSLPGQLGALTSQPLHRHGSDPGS

`OC[C@]1(c2ccc(Cl)c(Cl)c2)CCNCCO1`: the IC50 in data set [1] is 700 nM; in data set [3] it was above 10000 nM; in data set [5], 330 nM. The Ratio IC50 in the data set listed under Homo sapiens [2] was above 14; in the data set filed under Homo sapiens [4] it was 0.47. The inhibition at 10 µM at CYP2D6 was found to be 21%.
In the case of `NC(=O)[C@@H]1CNCCO[C@H]1c1ccc(Cl)c(Cl)c1`, the half-inhibitory concentration (IC50) in [1] was 52 nM; in data set [3], above 10000 nM; in data set [5], 780 nM. Moreover, the values for the Ratio IC50 in the data set filed under Homo sapiens [2] and in the data set listed under Homo sapiens [4] were above 190 and 15, respectively.
Consider `Cl.OC[C@@H]1CNCCO[C@H]1c1ccc(Cl)c(Cl)c1`, for which the IC50 in data set [1] stood at 2 nM; in data set [3], 3100 nM; in [5], 97 nM. In addition, the Ratio IC50 in the data set filed under Homo sapiens [2] stood at 1800; in the data set filed under Homo sapiens [4] it was 50. Also, in the data set on Rattus norvegicus [6], the Occ turned out to be 68%. For the same compound, the inhibition at 10 µM at CYP2D6 was 34%.
For the compound `OCC1(c2ccc(Cl)c(Cl)c2)CCCNCC1` (racemic), the IC50 in data set [1] is 2.1 nM; in [3] it was above 1000 nM; in data set [5], 35 nM. For the same compound, the results for the Ratio IC50 in the data set listed under Homo sapiens [2] and in the data set listed under Homo sapiens [4] were above 480 and 17, respectively. Moreover, testing at 10 µM against CYP2D6 gave an inhibition of 44%.
Turning to `CC(=O)NC[C@@H]1CNCCO[C@H]1c1ccc(Cl)c(Cl)c1.O=C(O)/C=C/C(=O)O`, the IC50 in data set [1] was 0.33 nM; in [3], 1500 nM; in [5], 150 nM. Further, the Ratio IC50 in the data set listed under Homo sapiens [2] came out at 4400; in the data set filed under Homo sapiens [4], 450. The inhibition at 10 µM on hERG (KCNH2) came out at 15%. In addition, the Occ with Rattus norvegicus [6] is reported as -14%. The Activity entry in the data set with Rattus norvegicus [7] was “Dose-dependent effect”.
Take `CC(=O)NC[C@@H]1CNCCO[C@H]1c1ccc(F)c(Cl)c1.O=C(O)/C=C/C(=O)O`: the IC50 in data set [1] is 13 nM; in [3], above 1000 nM; in data set [5] it was above 1000 nM. Further, the Ratio IC50 in the data set listed under Homo sapiens [2] and in the data set filed under Homo sapiens [4] was above 76 in each case. Moreover, the Occ in the data set with Rattus norvegicus [6] amounted to 1.7%.
For the compound `CC(=O)NCC[C@@H]1CNCCO[C@H]1c1ccc(Cl)c(Cl)c1`, the values for the IC50 in [1], in [3] and in data set [5] were 5.8 nM, above 1000 nM and 200 nM, respectively. The figures for the Ratio IC50 in the data set filed under Homo sapiens [2] and in the data set filed under Homo sapiens [4] were above 170 and 35, respectively.
Regarding `CC(=O)NC[C@@H]1CNCCO[C@H]1c1ccc(Cl)c(F)c1.Cl`, the IC50 in data set [1] is 2.3 nM; in data set [3], above 1000 nM; in data set [5], above 1000 nM. For the same compound, the Ratio IC50 in the data set filed under Homo sapiens [2] and in the data set filed under Homo sapiens [4] was above 440 in each case. Moreover, in the data set on Rattus norvegicus [6], the Occ is listed as -2.8%.
`CCOc1ccccc1O[C@@H](c1ccccc1)[C@@H]1CNCCO1`: the outcome in the data set on Rattus norvegicus [8] was Active.
For `OC[C@@]1(c2ccc(Cl)c(Cl)c2)CCNCCO1`, the 50% inhibitory concentration (IC50) was 5.6 nM in data set [1], above 10000 nM in data set [3] and 200 nM in data set [5]. For the same compound, the values for the Ratio IC50 in the data set listed under Homo sapiens [2] and in the data set listed under Homo sapiens [4] were above 1800 and 35, respectively. The compound further returned an inhibition at 10 µM on CYP2D6 of 23%.
For `OC[C@H]1CNCCO[C@@H]1c1ccc(Cl)c(Cl)c1`, the IC50 in data set [1] worked out at 5.8 nM; in data set [3] it was 1400 nM; in data set [5] it was 36 nM. For the same compound, the Ratio IC50 in the data set listed under Homo sapiens [2] is 230; in the data set listed under Homo sapiens [4], 6.1. Moreover, at 10 µM the inhibition on CYP2D6 was 45%.
In the case of `OC[C@@H]1CNCCO[C@@H]1c1ccc(Cl)c(Cl)c1`, the figures for the concentration for half-maximal inhibition (IC50) in [1], in data set [3] and in data set [5] were 8.5 nM, above 1000 nM and 11 nM, respectively. In addition, the Ratio IC50 in the data set listed under Homo sapiens [2] was above 120; in the data set filed under Homo sapiens [4], 1.3. This compound registered an inhibition at 10 µM on CYP2D6 of 58%.
Regarding `CNC(=O)[C@@H]1CNCCO[C@H]1c1ccc(Cl)c(Cl)c1`, the half-inhibitory concentration (IC50) was 12 nM in [1], above 1000 nM in data set [3] and above 1000 nM in data set [5]. The Ratio IC50 in the data set filed under Homo sapiens [2] and in the data set listed under Homo sapiens [4] was above 83 each time.
As for `CC(=O)NC[C@@H]1CNCCO[C@H]1c1ccc(Cl)c(C)c1`, the concentration for half-maximal inhibition (IC50) in data set [1] is 3.3 nM; in data set [3], above 1000 nM; in data set [5] it was 480 nM. Also, the Ratio IC50 in the data set listed under Homo sapiens [2] is above 300; in the data set listed under Homo sapiens [4], 150.
Consider `OC[C@H]1CNCCO[C@H]1c1ccc(Cl)c(Cl)c1`, for which the figures for the IC50 in [1], in data set [3] and in data set [5] were 6 nM, above 1000 nM and 120 nM, respectively. Also, the figures for the Ratio IC50 in the data set filed under Homo sapiens [2] and in the data set listed under Homo sapiens [4] were above 170 and 20, respectively. For the same compound, the inhibition at 10 µM at CYP2D6 came out at 47%.
In the case of `CN(C)C(=O)[C@@H]1CNCCO[C@H]1c1ccc(Cl)c(Cl)c1.Cl`, the IC50 in data set [1] worked out at 0.77 nM; in [3] it was 70 nM; in data set [5], 350 nM. Besides, the Ratio IC50 in the data set filed under Homo sapiens [2] was 91; in the data set filed under Homo sapiens [4] it was 460. Further, the Occ in the data set with Rattus norvegicus [6] was 68%.
As to `CC(=O)NC[C@@H]1CNCCO[C@H]1c1ccc(C)c(Cl)c1`, the results for the IC50 in [1], in data set [3] and in data set [5] were 3.4 nM, above 1000 nM and 680 nM, respectively. Further, the Ratio IC50 in the data set listed under Homo sapiens [2] was above 300; in the data set filed under Homo sapiens [4] it was 200.
Turning to `OCC1(c2ccc(Cl)c(Cl)c2)CCNCCO1` (racemic), the IC50 in data set [1] was 17 nM; in data set [3], above 10000 nM; in data set [5] it was 200 nM. In addition, the Ratio IC50 in the data set filed under Homo sapiens [2] was above 590; in the data set filed under Homo sapiens [4] it was 12. The same compound had an inhibition at 10 µM on CYP2D6 of 19%.
